The target in assay [1] is T1, G-protein coupled receptor 65 (Homo sapiens, UniProt Q8IYL9). Nature of the assay: Positive allosteric modulator activity at human GPR65 expressed in yeast assessed as Gq-yeast growth stimulation at 10 uM by microplate reader analysis. The procedure, abridged:
(§1)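 Gq-coupled yeast strain expressing receptor, in SD-His-Ura medium (pH 5.4) with 3-amino-1,2,4-triazole at a level giving moderate ligand-free growth (OD 0.2–0.6). Compound at 10 μM final, in triplicate. Starting OD600 0.02; growth 2–5 days at 30°C, read as OD600. Values are 100 × (well OD600 − plate median), given as % growth stimulation, mean ± SEM of three wells.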

Assay [2] deals with C-X-C chemokine receptor type 4 (Homo sapiens) (UniProt P61073). The assay is described as follows: Agonist activity against CXCR4 receptor (unknown origin) transfected in human HEK293T cells at 10 uM incubated for 15 mins in presence of CXCL12 by luminescence counter analysis. It is filed as functional, cell-based. The procedure, abridged: (§2)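 HEK293-T cells transiently transfected with CXCR4 and the GloSensor cAMP reporter, plated in DMEM with 1% dialyzed FBS. Test compound at 10 μM in 20 mM HEPES/HBSS, pH 7.4, 15 min at room temperature. Agonist mode: luciferin (4 mM final) plus 200 nM isoproterenol added, 20 min. Antagonist mode: compound 10 min, then reference agonist at EC80 for 10 min, then luciferin/isoproterenol. Luminescence read. CXCL12 (1 or 3 μM) is the agonist control and AMD3100 (10 μM) the antagonist control. n=2.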
Chain of C-X-C chemokine receptor type 4 (Homo sapiens) (P61073 whole entry): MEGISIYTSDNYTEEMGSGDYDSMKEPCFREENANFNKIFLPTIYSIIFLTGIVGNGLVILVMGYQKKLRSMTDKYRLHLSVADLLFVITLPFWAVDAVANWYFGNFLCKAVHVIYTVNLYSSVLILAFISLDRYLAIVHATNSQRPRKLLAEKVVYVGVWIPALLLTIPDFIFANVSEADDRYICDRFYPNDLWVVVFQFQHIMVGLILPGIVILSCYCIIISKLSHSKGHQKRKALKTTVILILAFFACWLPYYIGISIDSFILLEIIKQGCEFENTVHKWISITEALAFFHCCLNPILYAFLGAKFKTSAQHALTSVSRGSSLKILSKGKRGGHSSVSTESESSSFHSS

Assay [3] addresses G-prodeshotein coupled receptor 4 (Homo sapiens) (UniProt P46093). The assay is described as follows: Positive allosteric modulator activity at human GPR4 expressed in yeast assessed as Gq-yeast growth stimulation at 10 uM by microplate reader analysis. The procedure, abridged: as §1
In assay [4] the target is T2, G-protein coupled receptor 68 (Homo sapiens, UniProt Q15743). The assay is described as follows: Binding affinity to GPR68 expressed in human HEK293T cells assessed as cAMP production in presence of H+ proton by Split-luciferase based luminescence counter analysis. To be noted: filed as positive allosteric modulator. It is filed as cell-based. The procedure, abridged: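 Proton concentration-response of GPR68 (wild type or E160A/K/Q, R189L/M, H269F mutants) in transiently transfected HEK293-T cells. Read-out: GloSensor cAMP, with luciferin loading 90 min at 37°C at pH 8.4. Run with and without increasing modulator concentrations; 20 min at room temperature before luminescence. Proton KA fixed to the proton EC50 without modulator. KB, τA, α, β fitted globally with an operational allosteric model. n=4.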
T2 sequence (Q15743 whole entry): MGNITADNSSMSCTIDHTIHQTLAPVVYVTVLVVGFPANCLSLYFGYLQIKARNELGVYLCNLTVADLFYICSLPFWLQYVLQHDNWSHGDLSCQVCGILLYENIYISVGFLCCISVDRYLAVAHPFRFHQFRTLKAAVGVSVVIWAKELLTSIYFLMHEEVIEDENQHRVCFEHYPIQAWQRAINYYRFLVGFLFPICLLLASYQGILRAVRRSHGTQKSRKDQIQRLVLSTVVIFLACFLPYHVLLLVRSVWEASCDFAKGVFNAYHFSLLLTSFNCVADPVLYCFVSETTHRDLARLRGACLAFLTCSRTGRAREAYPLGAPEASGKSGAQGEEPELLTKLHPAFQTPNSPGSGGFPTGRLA
In general terms: Changes in cAMP serve as a functional read-out for many G protein-coupled receptors.

For assay [5], the target named is C-X-C chemokine receptor type 4 (Homo sapiens) (UniProt P61073). The assay is described as follows: Antagonist activity against CXCR4 receptor (unknown origin) transfected in human HEK293T cells at 10 uM incubated for 15 mins in presence of AMD3100 by luminescence counter analysis. In kind it is functional, cell-based. The essentials:
as §2

Assay [6] deals with T2, G-protein coupled receptor 68. Nature of the assay: Positive allosteric modulator activity at human GPR68 expressed in yeast assessed as Gq-yeast growth stimulation at 10 uM by microplate reader analysis. To be noted: filed as positive allosteric modulator. The essentials:
as §1

For assay [7] the target is unchanged. Nature of the assay: Positive allosteric modulator activity at HA-tagged GPR68 expressed in human HEK293T cells assessed as activation of p42/p44 MAP kinase at pH 7.4 by immunoblotting analysis. It is filed as cell-based. To be noted: filed as positive allosteric modulator. The essentials: (§3)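 HEK293 cells stably expressing N-terminal HA-tagged human GPR68 (vector-only line as control), selected with 250 μg/ml G418. Confluent cells were switched to Hams-F12 at pH 8.0 or 7.4 for 1 h, then given vehicle or 50 μM compound for 10 min. Lysate immunoblots were probed for HA, total VASP, p-p42/p44 and β-actin, read with infrared-fluorophore secondaries.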
A general note: In western blotting, separated proteins are transferred to a membrane and probed.

The target is the same in assay [8]. The assay is described as follows: Positive allosteric modulator activity at HA-tagged GPR68 expressed in human HEK293T cells assessed as activation of PKA at pH 7.4 by immunoblotting analysis. In kind it is cell-based. The conditions noted are these: filed as positive allosteric modulator. The procedure, abridged:
as §3

The target in assay [9] is T1, G-protein coupled receptor 65. The assay is described as follows: Agonist activity against GPR65 (unknown origin) transfected in human HEK293T cells incubated for 15 mins by luminescence counter analysis. It is filed as functional, cell-based. The conditions noted are these: filed as agonist. The procedure, abridged:
(§4)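 GloSensor split-luciferase cAMP assay. HEK293-T cells transiently co-transfected with GPR65 (wild type or the D153A, R187L, F242A or Y272A mutant) and GloSensor 7A reporter. Cells plated in DMEM with 1% dialyzed FBS for at least 6 h, then loaded with luciferin (4 mM, in drug buffer pH 8.4) for 90 min at 37°C. Compounds added at set pH in HBSS with 10 mM HEPES/10 mM MES, with TAPS for higher pH. Luminescence read after about 20 min at room temperature. Data normalized to buffer basal and fitted to a 4-parameter logistic.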

For assay [10] the target is unchanged. Nature of the assay: Antagonist activity against GPR65 (unknown origin) transfected in human HEK293T cells incubated for 15 mins by luminescence counter analysis. It is filed as functional, cell-based. The procedure, abridged: as §4
Assay [11] relates to HEK293T. Nature of the assay: Antagonist activity against GPR65 F242A mutant (unknown origin) transfected in human HEK293T cells incubated for 15 mins by luminescence counter analysis. In kind it is cell-based. To be noted: filed as antagonist. The procedure, abridged: as §4
Assay [12] in a line: Antagonist activity against GPR65 D153A mutant (unknown origin) transfected in human HEK293T cells incubated for 15 mins by luminescence counter analysis. To be noted: HEK-293T, 0.25 h. In kind it is cell-based. The essentials: as §4
Assay [13] is described as follows: Antagonist activity against GPR65 D153A mutant (unknown origin) transfected in human HEK293T cells incubated for 15 mins by luminescence counter analysis relative to control. To be noted: HEK-293T, 0.25 h, condition central nervous system disease. The essentials:
as §4

In assay [14] the test system is HEK293T. The assay is described as follows: Antagonist activity against GPR65 Y272A mutant (unknown origin) transfected in human HEK293T cells incubated for 15 mins by luminescence counter analysis. In kind it is cell-based. The conditions noted are these: filed as antagonist. The essentials: as §4
Assay [15] concerns HEK293T. Nature of the assay: Antagonist activity against GPR65 R187L mutant (unknown origin) transfected in human HEK293T cells incubated for 15 mins by luminescence counter analysis. In kind it is cell-based. The conditions noted are these: filed as antagonist. The procedure, abridged:
as §4

Assay [16] addresses T1, G-protein coupled receptor 65. The assay is described as follows: Antagonist activity against GPR65 (unknown origin) transfected in human HEK293T cells incubated for 15 mins by luminescence counter analysis relative to control. It is filed as functional, cell-based. The procedure, abridged:
as §4

Activity calls are given as the source filed them. The rule behind the calls is not given here.

One may read the pKb as the Kb on a negative log10 scale, so that one unit is a factor of ten. One may read the EC50 as the midpoint of the concentration-response curve. The low end stands for an effect from little substance, the high end for a need for much substance. As usually defined, the Emax is the maximal effect, on the per cent scale that the assay sets.

T1 sequence (Q8IYL9 whole entry): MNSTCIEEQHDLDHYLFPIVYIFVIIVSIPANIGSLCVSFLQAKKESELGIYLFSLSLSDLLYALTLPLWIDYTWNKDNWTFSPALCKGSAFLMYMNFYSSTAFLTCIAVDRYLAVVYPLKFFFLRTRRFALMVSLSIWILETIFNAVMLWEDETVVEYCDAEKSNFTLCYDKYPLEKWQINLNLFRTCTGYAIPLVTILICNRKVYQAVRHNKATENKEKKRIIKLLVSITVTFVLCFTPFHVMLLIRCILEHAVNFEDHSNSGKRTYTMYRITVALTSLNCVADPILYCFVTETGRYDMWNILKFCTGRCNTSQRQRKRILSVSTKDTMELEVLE
Chain of G-prodeshotein coupled receptor 4 (Homo sapiens) (P46093 whole entry, looked up): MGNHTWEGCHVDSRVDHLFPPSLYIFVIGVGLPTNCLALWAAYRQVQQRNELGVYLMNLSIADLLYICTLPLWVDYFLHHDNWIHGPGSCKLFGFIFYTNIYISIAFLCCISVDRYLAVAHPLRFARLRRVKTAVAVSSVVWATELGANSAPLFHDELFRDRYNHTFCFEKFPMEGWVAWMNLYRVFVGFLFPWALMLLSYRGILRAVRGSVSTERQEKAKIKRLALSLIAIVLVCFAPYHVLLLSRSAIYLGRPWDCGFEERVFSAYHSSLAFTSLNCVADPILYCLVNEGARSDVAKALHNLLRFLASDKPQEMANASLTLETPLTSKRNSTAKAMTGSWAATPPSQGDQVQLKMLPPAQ

On to `O=C1Nc2ccc(Cl)cc2C(c2ccccc2Cl)=NC1O` (stereo unspecified), for which the outcome in [1], in assay [2], in assay [3] and in [5] was inactive. In addition, the pKb in assay [4] is 5.92. The Activity in assay [6] is 2. Moreover, the result in assay [7] and in assay [8] was Active.

As for `CN1N=C(SCc2ccc(Cl)cc2Cl)Sc2c1cnn(C)c2=O`, the result (in [9]; in the assay on HEK293T [11]; in the assay with HEK293T [14]; with HEK293T [15]) was Active. For the same compound, the results for the half-maximal effective concentration (EC50) in assay [10] and in assay [12] were 7.76 µM and 1.29 µM, respectively. The maximal response (Emax) is 8.1% in assay [13] and 7.6% in assay [16].

The values are drawn from ChEMBL document CHEMBL5661984, “Allosteric ligands for the pharmacologically dark receptors GPR68 and GPR65” (Nature, 2015).
